From ChEMBL document CHEMBL3286129, “Optimization of peptidomimetic boronates bearing a P3 bicyclic scaffold as proteasome inhibitors” (Eur J Med Chem, 2014)
pKi: −log10 of the molar value. Active and inactive are the calls of the source. No cut-off for these calls is given here.

Columns and labels:
NCI-H322M = assay: Growth inhibition of human NCI-H322M cells; format: functional
NCI-H522 = assay: Growth inhibition of human NCI-H522 cells; format: functional
COLO 205 = assay: Growth inhibition of human COLO205 cells; format: functional
HT-29 = assay: Growth inhibition of human HT-29 cells; format: functional
SF-268 = assay: Growth inhibition of human SF268 cells; format: functional
[1] = Growth inhibition of human SF295 cells; format: functional; conditions: SF-295
[2] = Growth inhibition of human SF539 cells; format: functional
SNB-19 = assay: Growth inhibition of human SNB19 cells; format: functional
[3] = Growth inhibition of human LOXIMVI cells; format: functional; conditions: LOX IMVI
Malme-3M = assay: Growth inhibition of human MALME-3M cells; format: functional
MDA-MB-435 = assay: Growth inhibition of human MDA-MB-435 cells; format: functional
SK-MEL-5 = assay: Growth inhibition of human SK-MEL-5 cells; format: functional
IGROV-1 = assay: Growth inhibition of human IGROV1 cells; format: functional
[4] = Growth inhibition of human OVCAR4 cells; format: functional
[5] = Growth inhibition of human OVCAR8 cells; format: functional
SK-OV-3 = assay: Growth inhibition of human SKOV3 cells; format: functional
ACHN = assay: Growth inhibition of human ACHN cells; format: functional
[6] = Growth inhibition of human RXF393 cells; format: functional
SN12C = assay: Growth inhibition of human SN12C cells; format: functional
[7] = Growth inhibition of human UO31 cells; format: functional; conditions: UO-31
DU-145 = assay: Growth inhibition of human DU145 cells; format: functional
MCF7 = assay: Growth inhibition of human MCF7 cells; format: functional
MDA-MB-231 = assay: Growth inhibition of human MDA-MB-231 cells; format: functional
[8] = Growth inhibition of human Hs 578T cells; format: functional
[9] = target: T1, Proteasome Macropain subunit MB1 (Homo sapiens, UniProt P28074); assay: Inhibition of chymotrypsin-like activity of 20S proteasome in human erythrocytes using Suc-Leu-Leu-Val-Tyr-AMC as substrate by fluorescence assay; conditions: read-out: Ki
T1 sequence (P28074 whole entry): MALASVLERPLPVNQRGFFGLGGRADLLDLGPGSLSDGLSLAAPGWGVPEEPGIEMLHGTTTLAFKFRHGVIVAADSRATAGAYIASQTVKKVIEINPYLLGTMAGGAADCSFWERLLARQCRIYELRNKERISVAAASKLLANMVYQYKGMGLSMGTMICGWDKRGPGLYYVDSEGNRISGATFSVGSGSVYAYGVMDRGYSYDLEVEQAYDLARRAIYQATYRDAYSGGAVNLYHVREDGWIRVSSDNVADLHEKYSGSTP

[10] = target: Proteasome Macropain subunit (Homo sapiens) (UniProt P49721); assay: Inhibition of trypsin-like activity of 20S proteasome in human erythrocytes using Boc-Leu-Arg-Arg-AMC as substrate by fluorescence assay; format: cell-based
How it was run: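 Human 20S proteasome 0.0025 mg/mL at 30 °C in 50 mM Tris pH 7.4, 50 mM NaCl, 0.5 mM EDTA, 0.03% SDS, 7.5% DMSO. Varied inhibitor concentrations; AMC release monitored continuously for 10 min, ex 380/em 460 nm. Ki derived from progress-curve IC50 fit.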

Chymotrypsinogen A = Chymotrypsinogen A (Bos taurus, UniProt P00766); assay: Inhibition of bovine pancreatic alpha-chymotrypsin using Suc-Leu-Leu-Val-Tyr-AMC as substrate by fluorescence assay
How it was run: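 Enzyme incubated at 20 °C in 50 mM Tris pH 8.0, 100 mM NaCl, 5 mM EDTA, 7.5% DMSO with varied inhibitor concentrations. Substrate hydrolysis followed for 10 min. Ki from progress curves; mean of three determinations.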

[11] = Cytotoxicity against human leukemia cells assessed as cell growth at 10 uM relative to control; format: functional; conditions: read-out: Activity
How it was run: (§1)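 Single-concentration screen against a panel of human cancer cell lines. Each value is the mean percent growth across the cell lines of that tumour subpanel.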

[12] = Cytotoxicity against human CNSC cells assessed as cell growth at 10 uM relative to control; format: functional; conditions: read-out: Activity; how it was run: as §1
[13] = Cytotoxicity against human renal cancer cells assessed as cell growth at 10 uM relative to control; format: functional; conditions: Cancer cell lines, read-out: Activity; how it was run: as §1
[14] = Cytotoxicity against human breast cancer cells assessed as cell growth at 10 uM relative to control; format: functional; conditions: Cancer cell lines, read-out: Activity; how it was run: as §1
[15] = Growth inhibition of human MOLT4 cells; format: functional
SR = assay: Growth inhibition of human SR cells; format: functional
HOP-62 = assay: Growth inhibition of human HOP62 cells; format: functional
[16] = Growth inhibition of human HOP92 cells; format: functional
NCI-H226 = assay: Growth inhibition of human NCI-H226 cells; format: functional
[17] = read-out: LC50 (the source's name)

Sequence of Proteasome Macropain subunit (Homo sapiens) (P49721 whole entry): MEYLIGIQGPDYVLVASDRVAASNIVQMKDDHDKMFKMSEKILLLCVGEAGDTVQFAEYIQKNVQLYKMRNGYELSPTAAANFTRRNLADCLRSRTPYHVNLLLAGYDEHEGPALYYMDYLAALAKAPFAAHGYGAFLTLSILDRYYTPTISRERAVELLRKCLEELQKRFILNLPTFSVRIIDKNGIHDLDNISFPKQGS

CC(C)C[C@H](NC(=O)CCn1ccc2ncccc2c1=O)B(O)O
GI50 (NCI-H322M): > 100 µM | TGI (NCI-H322M): > 100 µM | CC50 (NCI-H322M; [17]): > 100 µM | GI50 (NCI-H522): 4.66 µM | LC50 (NCI-H522): > 100 µM | TGI (NCI-H522): 21.7 µM | GI50 (COLO 205): 10 µM | TGI (COLO 205): > 100 µM | CC50 (COLO 205; [17]): > 100 µM | GI50 (HT-29): 6.77 µM | LC50 (HT-29): > 100 µM | TGI (HT-29): > 100 µM | GI50 (SF-268): 14.7 µM | LC50 (SF-268): > 100 µM | TGI (SF-268): > 100 µM | GI50 [1]: 8.92 µM | LC50 [1]: > 100 µM | TGI [1]: 36 µM | GI50 ([2]; SF-539): 2.76 µM | TGI ([2]; SF-539): 8.38 µM | CC50 ([2]; SF-539, read-out: LC50 (the source's name)): > 100 µM | GI50 (SNB-19): 41.2 µM | TGI (SNB-19): > 100 µM | CC50 (SNB-19; [17]): > 100 µM | GI50 [3]: 6.37 µM | TGI [3]: 28.4 µM | CC50 [3, 17]: > 100 µM | GI50 (Malme-3M): 5.12 µM | TGI (Malme-3M): 62.2 µM | CC50 (Malme-3M; [17]): > 100 µM | GI50 (MDA-MB-435): 2.41 µM | TGI (MDA-MB-435): 7.02 µM | CC50 (MDA-MB-435; [17]): 67.8 µM | GI50 (SK-MEL-5): 4.03 µM | LC50 (concentration killing 50% of cells) (SK-MEL-5): > 100 µM | TGI (SK-MEL-5): 22.1 µM | GI50 (IGROV-1): 60.2 µM | LC50 (IGROV-1): > 100 µM | TGI (IGROV-1): > 100 µM | GI50 ([4]; OVCAR-4): 28.4 µM | TGI ([4]; OVCAR-4): > 100 µM | CC50 ([4]; OVCAR-4, read-out: LC50 (the source's name)): > 100 µM | GI50 ([5]; OVCAR-8): 37.5 µM | TGI ([5]; OVCAR-8): > 100 µM | CC50 ([5]; OVCAR-8, read-out: LC50 (the source's name)): > 100 µM | GI50 (SK-OV-3): > 100 µM | LC50 (SK-OV-3): > 100 µM | TGI (SK-OV-3): > 100 µM | GI50 (ACHN): 9.15 µM | TGI (ACHN): > 100 µM | CC50 (ACHN; [17]): > 100 µM | GI50 ([6]; RXF 393): 3.29 µM | TGI ([6]; RXF 393): 14.3 µM | CC50 ([6]; RXF 393, read-out: LC50 (the source's name)): 54.2 µM | GI50 (SN12C): 18 µM | TGI (SN12C): > 100 µM | CC50 (SN12C; [17]): > 100 µM | GI50 [7]: 19.4 µM | LC50 [7]: > 100 µM | TGI [7]: > 100 µM | GI50 (DU-145): 32.7 µM | TGI (DU-145): > 100 µM | CC50 (DU-145; [17]): > 100 µM | GI50 (MCF7): 3.61 µM | TGI (MCF7): > 100 µM | CC50 (MCF7; [17]): > 100 µM | GI50 (MDA-MB-231): 7.94 µM | TGI (MDA-MB-231): 32.5 µM | CC50 (MDA-MB-231; [17]): > 100 µM | GI50 [8]: 15.6 µM | TGI [8]: > 100 µM | CC50 [8, 17]: > 100 µM | pKi [9]: 7.24 | inhibition [10]: inactive | Ki (Chymotrypsinogen A): Not Active | growth at 10 µM [11]: 34.8% | growth at 10 µM [12]: 82.9% | growth at 10 µM [13]: 76.1% | growth at 10 µM [14]: 68% | GI50 ([15]; MOLT-4): 3.3 µM | TGI ([15]; MOLT-4): > 100 µM | CC50 ([15]; MOLT-4, read-out: LC50 (the source's name)): > 100 µM | GI50 (SR): 3.18 µM | TGI (SR): > 100 µM | CC50 (SR; [17]): > 100 µM | GI50 (HOP-62): 29.8 µM | TGI (HOP-62): > 100 µM | CC50 (HOP-62; [17]): > 100 µM | GI50 ([16]; HOP-92): 16.8 µM | TGI ([16]; HOP-92): 71.3 µM | CC50 ([16]; HOP-92, read-out: LC50 (the source's name)): > 100 µM | GI50 (NCI-H226): 2.68 µM | TGI (NCI-H226): 8.9 µM | CC50 (NCI-H226; [17]): 48 µM
